Screening results (PubChem)
esBAF inh – SWI/SNF esBAF complex inhibition. mouse ES cells, Bmi1-luciferase knock-in reporter, 24 h; 100% = twice the neutral-well signal. reporter increase, % at 12.5 µM. hit rate 2% among 350,000; in the data active = activation above about 40%; inconclusive = no clear call, values can overlap the other calls;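 note: 0% = median of the plate's neutral control wells and 100% = double that signal; a rise in the Bmi1 reporter signal indicates esBAF inhibition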
Wnt act – activators of Wnt/beta-catenin signaling. Wnt/beta-catenin reporter cell assay, activator, plate reader. activation, % at 9.35 µM. hit rate 1.2% among 300,000. AID 743398; in the data active = activation above about 30%, passing the limit was not always enough; inconclusive = no clear call, values can overlap the other calls;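 note: 0% = neutral control wells and 100% = positive control wells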
CASP6 VEID inh – caspase-6 (human) enzyme inhibition. hit rate 0.53% among 350,000. inhibition, % at 12.5 µM. purified caspase-6, Z-VEID-R110 cleavage fluorescence. AID 686996;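 active = mean inhibition across replicates at least about 35%, with every replicate also reaching that limit, limit read from the data; inconclusive = only one of the two criteria met; inactive = neither criterion met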;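 note: 0% = median of neutral control wells and 100% = no fluorescence left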
Target sequence (P55212 24-179 limits assumed): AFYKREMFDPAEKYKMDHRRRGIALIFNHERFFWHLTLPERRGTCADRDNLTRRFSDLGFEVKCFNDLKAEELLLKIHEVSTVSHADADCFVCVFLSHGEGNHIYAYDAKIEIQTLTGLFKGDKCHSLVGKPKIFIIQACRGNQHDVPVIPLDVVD
Target sequence (P55212 194-293 limits assumed): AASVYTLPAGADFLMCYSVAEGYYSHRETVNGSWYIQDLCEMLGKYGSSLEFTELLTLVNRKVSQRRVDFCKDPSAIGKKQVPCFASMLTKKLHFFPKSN
NSD2 inh – blocks human histone methyltransferase NSD2 | AID 743445 | O96028 | inhibition, % at 12.5 µM | hit rate 0.54% among 310,000 | NSD2 peptide methylation, AlphaScreen, 120 min; in the data active = inhibition above about 50%
XiGFP reactiv – activators of X-chromosome reactivation in mouse fibroblasts; hit rate 0.055% among 360,000; AID 743238; XiGFP mouse fibroblasts, % GFP-positive cells imaging, 3 d; cells co-treated with 5-aza-dC sensitizer; scaled so ellipticine positive control = 100%; activation, % at 7.58 µM;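 active = mean normalized replicate activation at least 10% and every replicate at or above 10%; inconclusive = only one of the two criteria met; inactive = mean below 10% and not all replicates reach 10%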;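 note: 0% = median of on-plate neutral control wells and 100% = ellipticine 6 µM median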
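Schedule: 3 d treatment, 15 min room-temperature fixation; system: 68-5-11 XiGFP fibroblast line; buffer or medium: DMEM plus 5-aza-dC sensitizer; control set: ellipticine 6 µM positive control; compound: one concentration, pinned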
MITF TRPM1 HTS – MITF TRPM1 promoter activation in melanoma cells; hit rate 0.75% among 300,000; activation, % at 12.5 µM; SK-MEL-5 TRPM1-promoter luciferase, 24 h; % of positive control, neutral wells = 0; AID 588334;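 active = mean activation of at least 80% with every replicate also reaching 80%; inconclusive = mean reaches 80% but some replicate falls short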;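 note: 0% = neutral control wells and 100% = parthenolide positive control wells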
* hit, by the source's call; ? = inconclusive; · = no result given. Shown are actives, neighbours in structure and some others; about 3% of the full set was active somewhere.

SMILES | esBAF inh | Wnt act | CASP6 VEID inh | NSD2 inh | XiGFP reactiv | MITF TRPM1 HTS
Nc1c(OS(=O)(=O)c2ccccc2)cccc1OS(=O)(=O)c1ccccc1 | · | 60* | 0 | -1 | 0 | ·
CC(C)(c1ccccc1)c1ccc(OCc2ccc(C(=O)O)o2)cc1 | -2 | 38* | 3 | · | 0 | 88*
C[C@H]1CCCCO[C@H](CN(C)S(=O)(=O)c2ccc(F)cc2)[C@@H](C)CN([C@@H](C)CO)C(=O)c2cc(NC(=O)Cc3ccccc3)ccc2O1 | -3 | · | · | · | 0 | ·
CCOC(=O)C1(Cc2ccccc2C)CCCN(C(=O)CCn2nccc2C)C1 (stereo not drawn) | 4 | -3 | 0 | 4 | 0 | -1
COc1ccc(/C=N/NC(=O)c2ccccc2OCc2ccccc2)c(OC)c1 | -5 | -2 | 1 | -4 | 0 | 1
CC(C)NC(=O)N1[C@H](CO)[C@@H](c2ccccc2)C12CN(C(=O)Cc1cccnc1)C2 | · | · | 42* | · | 0 | ·
C[C@@H]1CN([C@H](C)CO)C(=O)c2cc(C#Cc3ccccc3F)cnc2O[C@H]1CN(C)C(=O)C1CCC1 | 4 | · | 1 | · | 0 | ·
C(/C=C/c1ccco1)=N/N1CCN(c2ccccc2)CC1 | 25 | · | · | 3 | · | 113*
Oc1ccc(Cl)cc1CNc1ccc(Br)cn1 | 75* | · | · | -2 | · | 74
CN(C)CC(=O)N1[C@@H](CO)[C@H](c2ccccc2)C12CN(CC1CC1)C2 | · | · | · | · | 0 | ·
COc1ccc(/C=C/C(=O)OCCCN(C)C)cc1 | · | -1 | 0 | 32 | 0 | -4
COc1ccc(/C=C/C(=O)c2ccc(Cl)s2)cc1O | 56* | · | · | 9 | · | ·
C[C@@H]1CN([C@H](C)CO)C(=O)Cc2cc(NC(=O)Cc3ccccc3)ccc2O[C@H]1CN(C)S(=O)(=O)c1ccc(F)cc1 | -3 | · | 1 | · | 0 | ·
Nc1ncn([C@@H]2O[C@H](CO)[C@@H](O)[C@H]2O)c(=O)n1 | 67* | -11 | 0 | · | 8 | -77
COC(=O)c1[nH]c2ccc(Cl)cc2c1NC(=O)Oc1ccccc1 | 58* | 20 | · | 3 | · | ·
Nc1cc([N+](=O)[O-])ccc1N1C(=O)CCCC1=O | · | -2 | 40* | -1 | 0 | 1
CN(C)c1ccc(/C=N/OC(=O)Nc2ccccc2)cc1 | 2 | 52* | -2 | 3 | 0 | 34
Cc1ccc(NC(=O)c2cccc(NC(=O)/C=C/c3ccco3)c2)cc1C | · | 11 | · | -3 | 0 | 33
CCOC(=O)C1=C(O)/C(=C/c2ccc(OCC(=O)O)c(OC)c2)SC1=Nc1ccc(OCC)cc1 | · | -7 | 37* | 6 | 0 | 2
COc1cccc(-c2ccc3c(c2)[C@H]2[C@H](CCN2C(=O)c2ccccn2)[C@H](CO)N3)c1 | 45* | · | 0 | · | 0 | ·
C[C@H]1CN(C)C(=O)Cc2cc(N(C)C)ccc2O[C@H]1CN(C)S(C)(=O)=O | · | · | · | · | 0 | ·
N=C(N)SCc1ncccc1O | -1 | 24 | 43* | 12 | 0 | 2
CN1C(=O)c2cc(NC(=O)NC3CCCC3)ccc2OC[C@@H]2O[C@H](CC(=O)NCC3CC3)CC[C@@H]21 | -1 | · | -4 | · | 0 | ·
O=[N+]([O-])c1ccccc1NCCNc1ncc(C(F)(F)F)cc1Cl | · | · | · | -3 | · | 38
C[C@H]1CN([C@@H](C)CO)C(=O)c2cc(NC(=O)Cn3cnnn3)ccc2O[C@@H]1CN(C)S(=O)(=O)c1cn(C)cn1 | -1 | · | 0 | · | -1 | ·
SMILES | esBAF inh | Wnt act | CASP6 VEID inh | NSD2 inh | XiGFP reactiv | MITF TRPM1 HTS
O=C(O)CN1C(=O)/C(=C\c2cn(-c3ccccc3)nc2-c2ccccc2)SC1=S | -4 | · | · | 4 | · | 11
O=C1CC(c2ccc(O)c(O)c2)Oc2cc(O)cc(O)c21 (stereo not drawn) | 7 | -1 | 14 | · | · | 14
CCN1C(=O)CS/C1=N\S(=O)(=O)c1ccc(Cl)cc1 | -1 | -2 | 2 | 6 | 0 | 6
Oc1ccc(/C=N/Nc2nccnc2Cl)cc1 | -4 | 47* | · | -3 | · | -4
CS(=O)(=O)N1N=C(c2ccco2)CC1c1ccccc1 (stereo not drawn) | · | 3 | 2 | -2 | 0 | 5
Cc1ccc(NC(=O)COc2ccc3c(c2)CCC3)nc1 | 17 | ? | -1 | -3 | 0 | 94*
C[C@H](CO)N1C[C@H](C)[C@@H](CN(C)C(=O)NC2CCCCC2)OCCCC[C@H](C)Oc2ccc(NS(C)(=O)=O)cc2C1=O | 10 | · | · | · | 0 | ·
O=[N+]([O-])c1cc([N+](=O)[O-])c2cccnc2c1Oc1ccccc1O | · | · | 45* | 11 | 1 | -39
Cn1nc(-c2ccc(C(=O)NCCO)cc2)c2ccccc2c1=O | · | 6 | 1 | 2 | 0 | -3
COc1ccc2c3c(n(C)c2c1)[C@H](CO)N(C(=O)CC1CC1)CC31CCN(C(=O)C2CCCC2)CC1 | · | · | 3 | · | 0 | ·
C/C=C/c1ccc2c(c1)O[C@H](CN(C)C(=O)c1cnccn1)[C@H](C)CN([C@@H](C)CO)S2(=O)=O | -3 | · | -3 | · | 0 | ·
CC(C)(C)c1csc(NC(=O)C2=COCCO2)n1 | · | 53* | 2 | 2 | 0 | 77
C[C@@H]1CN([C@H](C)CO)C(=O)c2cc(N(C)C)ccc2O[C@@H](C)CCCCO[C@H]1CN(C)C(=O)Nc1ccc2c(c1)OCO2 | 1 | · | · | · | -1 | ·
CC(=O)N(C)C[C@H]1Oc2cc(C#CCC(C)C)ccc2S(=O)(=O)N([C@H](C)CO)C[C@@H]1C | -6 | · | 4 | · | 0 | ·
Oc1c(/C=N/c2ccccn2)sc2ccccc12 | ? | 52* | 4 | 23 | 0 | 16
CO[C@H]1CN(C)C(=O)c2cc(NC(C)=O)ccc2OC[C@H](C)N(S(=O)(=O)c2cn(C)cn2)C[C@H]1C | -1 | · | 36* | · | -1 | ·
COc1ccc(C(=O)/C=C/N(C)C)cc1OC | -1 | · | · | 0 | · | 13
Cc1nn(-c2ccccc2)c(C)c1/C=N/O | 11 | · | · | 7 | · | 2
Fc1ccccc1NC(=S)N/N=C/c1ccccc1Br | 60* | · | · | 1 | · | ·
O=C(NC1Cc2ccccc2C1)[C@H]1[C@H](CO)[C@H]2Cn3c(cccc3=O)[C@@H]1N2C(=O)CC1CC1 | -6 | · | 2 | · | 0 | ·
CCOc1ccccc1N1CCN(Cc2ccco2)CC1 | -7 | 6 | 0 | 0 | · | 6
O=S(=O)(c1ccccc1)N1CC[C@@H]2[C@H](CO)Nc3ccc(C#Cc4cccc(F)c4)cc3[C@@H]21 | 9 | · | 0 | · | 0 | ·
CN1C2=CC=CC=CC2=[N+](C)C12C([N+](=O)[O-])=CC(=[N+]([O-])[O-])C=C2[N+](=O)[O-] (stereo not drawn) | -6 | 106* | 3 | -2 | 0 | ·
O=C1NCCCOCc2cn(nn2)CC[C@H]1Cc1ccc(-c2ccccc2)cc1 | · | · | · | · | 0 | ·
COc1ccc(NC(=O)NS(=O)(=O)c2ccc(C)cc2)cc1OC | -3 | 32* | 5 | 8 | 0 | 5
